TAAR1 ag: human TAAR1 agonism; Q96RJ0; CHO RD-HGA16 TAAR1, Fluo-8 calcium fluorescence; vehicle wells 0%, saturating PEA agonist 100%; activation, % at 3 µM; actives 0.99% (n = 360,000); AID 624467;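 active means activation above the mean activation of all test compounds in the run plus 3 SD, cut at about 38% in these data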
Target sequence (Q96RJ0 whole entry, looked up): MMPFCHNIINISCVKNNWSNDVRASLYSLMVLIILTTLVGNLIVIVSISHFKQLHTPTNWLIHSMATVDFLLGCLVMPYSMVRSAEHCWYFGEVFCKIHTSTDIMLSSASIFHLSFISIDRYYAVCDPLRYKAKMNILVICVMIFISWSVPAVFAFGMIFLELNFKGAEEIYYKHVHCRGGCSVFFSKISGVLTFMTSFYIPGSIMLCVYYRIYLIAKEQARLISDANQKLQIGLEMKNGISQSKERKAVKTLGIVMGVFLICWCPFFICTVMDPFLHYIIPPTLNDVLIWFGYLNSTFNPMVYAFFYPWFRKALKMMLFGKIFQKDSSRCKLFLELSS
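Test system: RD-HGA16 (CHO) cells co-expressing Gα16 and hTAAR1 | Doses: Single dose, 3 µM | Schedule: 17-24 h seeding, 75 min 37 °C dye, 30 min RT | Evaluation: % activation from peak over basal fluorescence ratio, DMSO-to-PEA scaled | Technique: Kinetic Fluo-8 calcium fluorescence | Benchmarks: Low control DMSO, high control PEA (EC100)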
OXTR potentiate: human OXTR potentiation | actives 0.061% (n = 320,000) | CHO-OTR cells, Fluo-8 calcium fluorescence, potentiator mode; 0% = oxytocin EC15, 100% = EC100 | P30559 | AID 2445 | activation, % at 3 µM;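 active means activation above that plate's cutoff, the mean activation of tested compounds plus 3 SD, cut at about 6.6% in these data, passing the limit was not always enough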
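assay system = CHO-OTR cells, human receptor | schedule = compound 6 min at room temperature before oxytocin, 100 s read | detection = Fluo-8 intracellular calcium fluorescence, ex 470-495, em 515-575 nm | evaluation = normalized max/min fluorescence ratio, % activation | control set = EC15 oxytocin alone as 0%, 75 nM oxytocin (EC100) as 100%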
V1aR counter: counter-screen for oxytocin receptor agonists: human V1a receptor agonists; P37288; CHO-V1R cells, Fluo-8 calcium fluorescence, agonist mode; 0% DMSO, 100% 3 nM vasopressin; AID 2797; actives 0.25% (n = 320,000); activation, % at 3 µM;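 active means activation above the mean activation of all tested compounds plus 3 SD, per screening run, cut at about 20% in these data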;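 further: signal is peak over basal fluorescence ratio across a 100 second FLIPR read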
Target sequence (P37288 whole entry, looked up): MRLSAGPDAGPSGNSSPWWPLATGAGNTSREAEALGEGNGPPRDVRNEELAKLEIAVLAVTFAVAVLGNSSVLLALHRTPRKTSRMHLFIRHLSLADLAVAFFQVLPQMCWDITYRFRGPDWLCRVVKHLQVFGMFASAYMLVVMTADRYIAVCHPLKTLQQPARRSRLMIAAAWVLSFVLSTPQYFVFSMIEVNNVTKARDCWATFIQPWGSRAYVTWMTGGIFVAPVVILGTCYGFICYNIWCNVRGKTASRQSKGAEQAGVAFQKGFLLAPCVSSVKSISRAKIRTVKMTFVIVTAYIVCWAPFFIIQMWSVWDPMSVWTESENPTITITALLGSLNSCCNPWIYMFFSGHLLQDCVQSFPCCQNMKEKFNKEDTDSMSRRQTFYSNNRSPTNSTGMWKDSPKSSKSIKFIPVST
TAAR1 antag: antagonists of human TAAR1 | Q96RJ0 | CHO RD-HGA16 TAAR1, Fluo-8 calcium fluorescence, antagonist | inhibition, % at 3 µM | actives 1.5% (n = 360,000) | AID 624466;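 active means inhibition above a per-plate cutoff, the mean inhibition of test compounds on that plate plus 3 SD, cut at about 49% in these data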
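Test system: hTAAR1-expressing CHO RD-HGA16 cells, Gα16-coupled; Probe or stimulus: EC80 β-phenethylamine stimulus; Compound dosing: single nominal final test compound concentration of 3 µM; Timing: 140 s kinetic read after compound, 140 s after agonist; Signal: Fluo-8 calcium-sensitive fluorescence; Measure: % inhibition of agonist calcium response; Controls: DMSO and EC80 PEA controls.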
OXTR agonist: activates the human oxytocin receptor; actives 0.32% (n = 320,000); CHO-OTR cells, Fluo-8 calcium fluorescence; normalized: DMSO 0%, oxytocin 100%; AID 2435; activation, % at 3 µM; P30559;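 active means activation above the mean of all tested compounds plus 3 SD, cutoff set per screening run, cut at about 20% in these data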;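 further: peak over basal fluorescence ratio from a 100 s FLIPR kinetic read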
nonsel antag count: nonselective antagonism, TAAR1 counter-screen; actives 77% (n = 2,400); shares compounds with TAAR1 antag; inhibition, % at 3 µM; counterscreen cell line, calcium fluorescence, antagonist mode; in the data active means inhibition above about 22%;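 further: CHO-Ga16 host cells stimulated with ATP at an EC80 level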
TAAR1 ant conf: confirmation of human TAAR1 antagonists; shares compounds with TAAR1 antag; TAAR1-expressing cells, fluorescence antagonist read-out; inhibition, % at 3 µM; actives 40% (n = 2,400); AID 651785; in the data active means inhibition above about 49%;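 further: CHO-Ga16 host cells challenged with agonist PEA near its EC80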
Ga16 ag counter: nonselective Ga16 agonist in TAAR1 antagonist counter-screen; shares compounds with TAAR1 antag; Ga16-expressing cells, calcium fluorescence, agonist counterscreen; activation, % at 3 µM; actives 18% (n = 2,400); AID 651953; in the data active means activation above about 12%
TAAR1 ag counter: activates human TAAR1 in antagonist counter-screen. shares compounds with TAAR1 antag. hTAAR1 cell line, fluorescence activation, agonist mode. activation, % at 3 µM. actives 2% (n = 2,400); in the data active means activation above about 37%;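 further: CHO cells stably expressing TAAR1 with calcium dye readout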
A number is an active result; 0 = inactive; - = no result shown. Shown are actives, neighbours in structure and some others; about 2.3% of the full set was active somewhere.

SMILES	TAAR1 ag	OXTR potentiate	V1aR counter	TAAR1 antag	OXTR agonist	nonsel antag count	TAAR1 ant conf	Ga16 ag counter	TAAR1 ag counter
COc1ccc(C2=NOC(Cn3nc(C(=O)O)cc3-c3ccccc3)C2)cc1 (stereo not drawn)	0	0	0	0	0	-	-	-	-
O=C1c2ccccc2C(Nc2ccc3c(c2)OCCO3)N1Cc1ccc2c(c1)OCO2 (stereo not drawn)	0	0	0	63	0	0	0	0	0
COc1ccc(N2CCN(c3nc(Cl)nc(Nc4ccc(F)cc4)n3)CC2)cc1	0	0	0	78.4	0	27.0	50.9	0	0
COc1ccc(NC(=O)Nc2nc(C(N)CC(C)C)cs2)cc1 (stereo not drawn)	0	-	-	0	-	-	-	-	-
CC(=O)Nc1ccc(Nc2c3c4c(cccc4n(C)c2=O)C(=O)c2ccccc2-3)cc1	0	0	0	0	0	-	-	-	-
COc1ccc([C@H]2CC(=O)C=C(c3cccc(C(C)C)c3)C2)cc1	0	0	0	50.5	0	0	0	0	0
COc1ccc(C(=O)NC(=S)NNC(=O)c2ccc(NC(C)=O)cc2)cc1Br	0	0	0	0	0	-	-	-	-
O=C(NCC(c1ccco1)N1CCCCC1)c1ccc(NS(=O)(=O)c2ccc(F)cc2)cc1 (stereo not drawn)	0	0	0	0	0	-	-	-	-
COC(=O)c1cc(S(=O)(=O)NCCc2cccc(C)c2)cn1C	0	0	0	0	0	-	-	-	-
N#Cc1c(N)[nH]c2ccc(Sc3ccccc3)cc12	0	-	-	54	-	28	0	12	0
COC(=O)c1oc2c(c1C)C1(CCC2)SCCS1	0	0	0	95	0	0	83	0	0
C[C@@H]1CN([C@@H](C)CO)C(=O)CCCn2cc(nn2)CO[C@H]1CN(C)C(=O)Nc1ccccc1	0	-	-	0	-	-	-	-	-
COc1ccc(-c2c(C#Cc3ccsc3)c3cc(-c4ccc(C(N)=O)cc4)ccc3n2C)cc1	0	0	0	102	0	0	90	0	0
CCOc1ccc(NC(=O)CCC(=O)N2CCSc3ccccc32)cc1	0	0	0	62	0	25	0	0	0
CCc1ccc(NC(=O)c2cnc(N3CCN(c4ccccn4)CC3)c3ccccc23)cc1	0	0	0	68	0	37	55	12	0
COc1ccc(O)c(/C=N/Nc2nc(Nc3ccccc3)nc(-n3nc(C)cc3C)n2)c1	0	0	0	59	0	37	0	0	0
O=C(COC(=O)c1ccccc1O)NCc1ccccc1Cl	0	0	0	0	0	-	-	-	-
Cc1ncc(CO)c2c1Oc1nc(-c3ccccc3)nc(SCC(=O)N3CCCCC3)c1C2	0	0	0	0	0	-	-	-	-
CC1(C)c2[nH]c3ccccc3c2C[C@@H]2C(=O)N(Cc3ccc(F)cc3)C(=O)N21	0	0	0	67	0	34	50	0	0
O=C(c1ccco1)N1CCN(C(c2ccccc2Cl)c2nnnn2Cc2ccco2)CC1 (stereo not drawn)	0	0	0	62	0	35	55	0	0
O=C1CC(c2ccco2)CC2=C1C1c3ccccc3C(=O)N1c1ccccc1N2 (stereo not drawn)	0	0	0	63.5	0	23.8	0	0	0
Cc1cc(NC(=O)CCc2c[nH]c3ccccc23)ccc1Nc1cccnc1	0	-	-	0	-	-	-	-	-
C[C@@H]1CC=C[C@@H]2[C@H]1C(=O)N(Cc1ccccc1)[C@H]2c1ccccc1Br	0	-	-	69.8	-	0	0	0	0
CCNC(=O)N(C)[C@H]1C[C@H]2c3[nH]c4ccccc4c3CCN2C[C@H]1[C@H](C)O	0	-	-	0	-	-	-	-	-
O=C1NC[C@H](CCCCN2C[C@H](Cc3ccc(O)cc3)N(CCc3ccccc3)C(=O)C2=O)N(Cc2ccccc2)C1=O	0	-	-	0	-	-	-	-	-
SMILES	TAAR1 ag	OXTR potentiate	V1aR counter	TAAR1 antag	OXTR agonist	nonsel antag count	TAAR1 ant conf	Ga16 ag counter	TAAR1 ag counter
COc1ccc(C(C)=O)cc1COC(=O)[C@H](Cc1ccccc1)NC(=O)c1ccco1	0	0	0	56	0	22	0	0	0
CC(=O)Nc1ccc(SC[C@H](C)CN2CC[C@H](C(C)(C)C)CCC2=O)cc1	0	0	0	0	0	-	-	-	-
CCCCOc1ccc(CNn2c(C)nc3ccccc3c2=O)cc1	0	0	0	59	0	29	0	0	0
CCOC(=O)c1ccc(NC(=O)Cn2nnc(-c3ccccc3F)n2)cc1	0	0	0	0	0	-	-	-	-
COc1ccc(-c2c(C)nc3c(-c4ccccn4)cnn3c2N)cc1	0	-	-	67	-	24	62	0	0
COc1ccc(-c2nnc(SCC(=O)O)n2C)cc1OC	0	0	0	0	0	-	-	-	-
COc1cc(C(=O)Nc2nc(-c3cccs3)cs2)cc(OC)c1OC	0	0	0	83	0	45	62	16	0
CSc1ccc(CCNC(=O)CN2C(=O)c3cccnc3Oc3ccc(C)cc32)cc1	0	0	0	74.3	0	24.9	53.2	0	0
CCN(CC)c1ccc(/C=C(/C#N)C(=O)NC(C)C)o1	0	0	0	0	0	-	-	-	-
Cc1nc(SCC(=O)c2ccccc2)c(C#N)c(-c2ccco2)c1C(=O)NCc1ccco1	0	0	0	62	0	35	58	0	0
O=C1c2ccccc2[C@@H]2C[C@H]3O[C@H]3CCN12	0	-	-	0	-	-	-	-	-
C=C(C)Cn1c2ccc(NC(=O)CCc3cccnc3)cc2c(=O)n1C	0	-	-	0	-	-	-	-	-
Cc1ccc(C(=O)Nc2cccc(C(F)(F)F)c2)cc1Nc1ncnc2nc[nH]c12	0	0	0	52	0	32	0	0	0
Cc1cccc(-c2noc(CCC(=O)NCCc3ccccc3)n2)c1	0	0	0	0	0	-	-	-	-
COc1ccc(/C=N/Nc2nc(-c3cccnc3)nc3ccccc23)cc1OC	0	0	0	72	0	29	51	0	0
COCCOC(=O)c1c(C)n(C)c2ccc(OC(=O)c3ccccc3OC)cc12	0	0	0	52.8	0	26.2	0	0	0

Screening data as filed in PubChem.
